The values that follow come from ChEMBL document CHEMBL1124177, “Synthesis, configuration, and evaluation of two conformationally restrained analogues of phencyclidine” (J Med Chem, 1988).

Assay [1] has as its system Rattus norvegicus. The assay can be described thus: The compound was tested for its stereotyped behavior after intracerebroventricular introduction in the rat. It counts as functional. In outline: (§1)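 Sprague–Dawley rats (~200 g), caged singly, adapted ≥1 h, each used once. Intracerebroventricular dosing. Scored on the Sturgeon PCP rating scale immediately, at 2.5 and 5 min, then every 5 min until back to control. Dose–response built from peak-effect ratings, ≥18 rats per curve. ED50 (nmol/rat) and confidence limits by computerized Finney assay.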

The test system of assay [2] is Rattus norvegicus. The assay can be described thus: The compound was tested for ataxia after intracerebroventricular introduction in the rat. In kind it is functional. The gist of the method:
as §1

The target in assay [3] is Glutamate receptor ionotropic, NMDA 2C (Rattus norvegicus, UniProt Q00961). The experiment in a line: Binding affinity of compound against Phencyclidine receptor by displacement of [3H]TCP. To be noted: read-out: Ki app. The gist of the method: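 Membrane preparation incubated in triplicate with 2 nM [3H]TCP plus varying displacer levels in 5 mM Tris-HCl pH 7.4, 1 h, room temperature. Filtered on filters presoaked in 0.5% polyethylenimine, rinsed with Tris buffer, counted by liquid scintillation. Specific binding defined with 10 μM TCP. Mean ±SEM of at least three experiments.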

Each structure is given as a SMILES string. pKi: −log10 of the molar value.

Chain of Glutamate receptor ionotropic, NMDA 2C (Q00961 whole entry): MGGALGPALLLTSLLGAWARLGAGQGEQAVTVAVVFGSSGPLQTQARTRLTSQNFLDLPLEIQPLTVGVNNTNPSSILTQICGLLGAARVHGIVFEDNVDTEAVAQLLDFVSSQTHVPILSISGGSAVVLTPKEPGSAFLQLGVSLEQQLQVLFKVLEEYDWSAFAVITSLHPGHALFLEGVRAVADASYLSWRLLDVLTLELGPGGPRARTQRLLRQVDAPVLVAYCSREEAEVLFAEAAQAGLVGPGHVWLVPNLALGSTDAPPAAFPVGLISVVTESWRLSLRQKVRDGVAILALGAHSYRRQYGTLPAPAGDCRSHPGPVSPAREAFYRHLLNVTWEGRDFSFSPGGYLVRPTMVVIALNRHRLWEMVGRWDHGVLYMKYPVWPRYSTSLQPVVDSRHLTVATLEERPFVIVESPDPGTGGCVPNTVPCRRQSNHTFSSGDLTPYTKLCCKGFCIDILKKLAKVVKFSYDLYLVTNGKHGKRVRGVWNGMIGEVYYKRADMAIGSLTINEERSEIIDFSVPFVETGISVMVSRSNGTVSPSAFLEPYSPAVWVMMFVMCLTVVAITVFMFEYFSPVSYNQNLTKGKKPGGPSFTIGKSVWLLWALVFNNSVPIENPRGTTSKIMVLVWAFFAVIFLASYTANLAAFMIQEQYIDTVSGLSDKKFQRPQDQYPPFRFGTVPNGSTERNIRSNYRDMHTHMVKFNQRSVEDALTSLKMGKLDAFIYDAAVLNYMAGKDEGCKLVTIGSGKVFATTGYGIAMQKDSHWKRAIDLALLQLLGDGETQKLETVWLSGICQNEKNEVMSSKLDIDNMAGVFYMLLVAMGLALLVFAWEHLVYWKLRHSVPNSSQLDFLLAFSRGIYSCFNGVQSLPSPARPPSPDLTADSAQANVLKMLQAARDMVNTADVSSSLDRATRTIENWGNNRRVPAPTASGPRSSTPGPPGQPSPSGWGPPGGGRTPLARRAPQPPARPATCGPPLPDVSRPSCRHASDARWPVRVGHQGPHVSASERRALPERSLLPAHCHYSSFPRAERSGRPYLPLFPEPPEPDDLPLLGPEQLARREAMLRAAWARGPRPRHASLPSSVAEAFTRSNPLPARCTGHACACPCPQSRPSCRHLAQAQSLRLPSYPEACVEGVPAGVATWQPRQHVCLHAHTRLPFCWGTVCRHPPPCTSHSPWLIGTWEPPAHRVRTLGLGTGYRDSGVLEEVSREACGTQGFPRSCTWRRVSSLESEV

In general, pKi refers to the Ki on a negative log10 scale, so that one unit is a factor of ten. As to `c1ccc([C@@H](C2CC3CC3C2)N2CCCCC2)cc1` (some centres undefined), the ED50 came to 310 nM in the assay with Rattus norvegicus [1] and 300 nM in the assay with Rattus norvegicus [2]. Besides, in assay [3], the pKi is 6.17.
Regarding `c1ccc([C@H](C2CC3CC3C2)N2CCCCC2)cc1` (some centres undefined), the ED50 in the assay with Rattus norvegicus [1] was 400 nM; with Rattus norvegicus [2], 450 nM. Also, in assay [3], the pKi is 6.20.
In the case of `c1ccc(C2(N3CCCCC3)CCCCC2)cc1` [PHENCYCLIDINE], the ED50 in the assay with Rattus norvegicus [1] came to 150 nM; in the assay on Rattus norvegicus [2] it was 210 nM. For the same compound, in assay [3], the pKi is 7.04.
